{"source": "PubChem BioAssay AID504383", "about": "(The Scripps Research Institute Molecular Screening Center, 2011)", "note": "The whole screen tested about 2,500 compounds, of which about 1,200 (48%) were called active. So high a share suggests a set chosen from earlier hits. Some of the results follow. A number with no mark means an inactive call.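 Rule for the calls: active = mean activation above the low control average plus 3 SD, as set in the primary screen (cut at about 12% in these data); inactive = the rest.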"}
{"biological_target": "Troponin I, cardiac muscle (Homo sapiens) + Troponin T, cardiac muscle (Homo sapiens) + Troponin C, slow skeletal and cardiac muscles (Homo sapiens) (UniProt P19429+P45379+P63316)", "test": "calcium sensitizers of cardiac thin filaments – biochemical, IANBD-TnC fluorescence, triplicate, confirmation (AID 504383);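 note: 0% = DMSO at 0.472 mM calcium and 100% = DMSO at 2.9 mM calcium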", "details": "IANBD-labeled cardiac RTF, Ca2+ sensitivity fluorescence; at 7.2 µM; stronger effect = higher value; scaled from EC20 to saturating calcium; tested at EC20 calcium, 0.472 mM", "how_it_was_run": "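Material: labelled regulated thin filaments; Reagent: 0.472 mM calcium; Incubation: 15 min compound incubation with filaments at 25 °C; Detection: filament fluorescence intensity; Evaluation: fluorescence increase normalised to calcium controls; Benchmarks: low control EC20 calcium, high control EC100 calcium.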"}
{"smiles": "COC(=O)CCC(=O)OC1(C)C(=O)C2=CN(Cc3ccc(OC)cc3)C(c3ccc(OC)cc3)=CC2=C(Br)C1=O", "note": "(stereo not given)", "activation": "6%"}
{"smiles": "COc1ccc(C2OC34CCCCC3C(C#N)(C#N)C2(C#N)C(=N)O4)cc1", "note": "(stereo not given)", "activation": "5.98%"}
{"smiles": "COc1ccc(CCNC(=O)C2CC(c3c(Cl)cccc3Cl)=NO2)cc1", "note": "(stereo not given)", "activation": "7.74%"}
{"smiles": "CCN1/C(=C/c2ccc3cc(C)cc(C)c3[n+]2CC)Sc2cc(C)ccc21", "activation": "14.7% (active)"}
{"smiles": "O=c1cc2c(c(-c3ccccc3)n1Cc1ccccc1)[C@H](CCO)NC2", "activation": "16.1% (active)"}
{"smiles": "CC1=NN(C(=O)c2ccccc2-n2cccc2)C(O)(C(F)(F)F)C1", "note": "(stereo not given)", "activation": "15.7% (active)"}
{"smiles": "O=C(Oc1ccc2c(c1)O/C(=C\\c1ccncc1)C2=O)c1ccccc1", "activation": "104% (active)"}
{"smiles": "CCCNC(=O)Cn1c(=O)/c(=C/c2ccc(-c3ccc([N+](=O)[O-])cc3)o2)s/c1=C\\C(=O)C(C)(C)C", "activation": "29.9% (active)"}
{"smiles": "O=C(O)C1CC(O)CN1C(=O)c1ccco1", "note": "(stereo not given)", "activation": "5.9%"}
{"smiles": "CC(C)CCN1C(=O)c2cccc3c(N)ccc(c23)C1=O", "activation": "15.7% (active)"}
{"smiles": "N#C/C(=C/c1ccc(N2CCOCC2)o1)c1ccc(Cl)cc1", "activation": "9.77%"}
{"smiles": "CC1CCN(c2ccc3c(c2)S(=O)(=O)c2ccccc2C3=O)CC1", "activation": "9.57%"}
{"smiles": "Nc1ccn([C@H]2C[C@H](O)[C@@H](CO)O2)c(=O)n1", "activation": "11.1%"}
{"smiles": "COCCCn1c(=O)/c(=C\\c2cccc(OC)c2OC)s/c1=C(/C#N)C(=O)Nc1ccc(C(=O)O)cc1", "activation": "22.2% (active)"}
{"smiles": "CCN(CC)c1ccc2c(Cl)c(Br)c(=O)oc2c1", "activation": "8.56%"}
{"smiles": "CC(OC(=O)c1c2c(nc3ccccc13)/C(=C\\c1ccc3c(c1)OCO3)CCC2)C(=O)Nc1ccc(S(N)(=O)=O)cc1", "note": "(stereo not given)", "activation": "3.14%"}
{"smiles": "COc1cc(N2CCCC2)c(OC)cc1/C=C1/NC(=S)NC1=O", "activation": "113% (active)"}
{"smiles": "COCCCn1c(=O)/c(=C\\c2ccccc2OC(C)C)s/c1=C(/C#N)C(=O)Nc1ccc(C(=O)O)cc1", "activation": "8.94%"}
{"smiles": "CC(C)Sc1nc2ccc(Br)cc2[nH]1", "activation": "56.5% (active)"}
{"smiles": "CC(=O)N1C(=O)C(=C2C=C(C)OC(C)=C2)c2ccccc21", "activation": "62.7% (active)"}
{"smiles": "CN(C)c1ccc(/C=C(\\C#N)C(=O)Nc2nc3c(s2)CCN(Cc2ccccc2)C3)cc1", "activation": "6.43%"}
{"smiles": "Cc1ccc([C@@H]2C3COCC=C3C(C#N)=C(N)C2(C#N)C#N)o1", "note": "(stereo not given in full)", "activation": "13.5% (active)"}
{"smiles": "NC(=O)c1c(NC(=O)c2ccccc2)sc2c1CCN(Cc1ccccc1)C2", "activation": "105% (active)"}
{"smiles": "CCC(CC)c1nnc(NC(=O)/C=C/c2ccco2)s1", "activation": "18.8% (active)"}
{"smiles": "COc1cccc2c1OC1(C)CC2NC(=O)N1Cc1ccccc1", "note": "(stereo not given)", "activation": "10.4%"}
{"smiles": "O=c1oc2c(CN3CCCCC3)c(O)ccc2cc1-c1nc2ccccc2[nH]1", "activation": "224% (active)"}
{"smiles": "CCOC(=O)c1c(=O)n(O)c2ccc(OC)cc2[n+]1[O-]", "activation": "8.7%"}
{"smiles": "CC(=O)c1cccc(NC(=O)Cn2nc(-c3ccccc3Cl)ccc2=O)c1", "activation": "11.2%"}
{"smiles": "CC1CC(C)CN(C(=O)Cn2c(-c3nonc3N)nc3ccccc32)C1", "note": "(stereo not given)", "activation": "4.8%"}
{"smiles": "COCCN(C(=S)Nc1cccc(OC)c1)C1CCN(C(C)=O)CC1", "activation": "12.8% (active)"}
{"smiles": "Cn1nc([N+](=O)[O-])c(C(C#N)c2ccccn2)c(Cl)c1=O", "note": "(stereo not given)", "activation": "8.7%"}
{"smiles": "CC(=O)c1ccc(C(=O)Nc2sc3c(c2C(N)=O)CCN(Cc2ccccc2)C3)cc1", "activation": "2.38%"}
{"smiles": "O=C1c2ccccc2-c2onc3ccc(NCc4ccco4)c1c23", "activation": "1.47%"}
{"smiles": "COCCN1C(=O)N[C@@H](c2cccc(C(F)(F)F)c2)C(C(=O)OC)=C1C", "activation": "42.1% (active)"}
{"smiles": "Brc1ccc(-c2cnnc(N3CCCC3)n2)cc1", "activation": "184% (active)"}
{"smiles": "O=C1NC(c2ccccc2)=C(c2nc3ccccc3s2)C(c2ccc(O)cc2)N1", "note": "(stereo not given)", "activation": "2.85%"}
{"smiles": "COc1ccc(/C=C2\\SC(c3ccc(C)cc3)=NC2=O)cc1OC", "activation": "12.9% (active)"}
{"smiles": "CN(C)c1ccc(/C=C2\\CCC/C(=C\\c3ccccc3)C2=O)cc1", "activation": "0.5%"}
{"smiles": "CCOc1ccc(NC(=O)COC(=O)CCN2C(=O)C3CC=CCC3C2=O)cc1OCC", "note": "(stereo not given)", "activation": "8.79%"}
{"smiles": "O=[N+]([O-])c1cc(-c2nc(-c3ccncc3)no2)ccc1Cl", "activation": "7.62%"}
{"smiles": "Cc1ccc(NC(=O)Nc2ccc(F)cc2)cc1Cl", "activation": "20.6% (active)"}
{"smiles": "CC(=O)N1CCN(S(=O)(=O)c2cccc(C(=O)NNC(=O)c3ccc(Br)cc3)c2)CC1", "activation": "7.22%"}
{"smiles": "COc1cc(/C=C/C(O)=C/C(=O)/C=C/c2ccc(O)cc2)ccc1O", "activation": "8.41%"}
{"smiles": "Cn1ncc(Cl)c1C(=O)Nc1cccc(Cl)c1", "activation": "5.51%"}
{"smiles": "COc1ccc(N(C(=O)c2ccc(C)cc2)S(=O)(=O)c2cccs2)cc1", "activation": "175% (active)"}
{"smiles": "O=C(N/N=C/c1cccc([N+](=O)[O-])c1)c1cnccn1", "activation": "3.15%"}
{"smiles": "O=c1nc2c(O)cccn2c2c1c(=O)[nH]c1ccccc12", "activation": "11.7% (active)"}
{"smiles": "CCCn1c(N2CCN(CC(=O)c3c[nH]c4ccccc34)CC2)nc2c1c(=O)[nH]c(=O)n2C", "activation": "8.31%"}
{"smiles": "O=C(O)c1ccccc1-c1ccc(/C=C/c2cc(C(F)(F)F)[nH]c(=O)n2)o1", "activation": "8.85%"}
{"smiles": "O=C(C1=NN(c2ccccc2)C2C(=O)N(c3cccc(Cl)c3)C(=O)C12)c1ccccc1", "note": "(stereo not given)", "activation": "35.7% (active)"}
{"smiles": "CC1(OC(=O)CCc2ccccc2)C(=O)C=C2C=C(c3ccc(C#N)cc3)N(C3CCCC3)C=C2C1=O", "note": "(stereo not given)", "activation": "5.7%"}
{"smiles": "O=C(O)CCCN1C(=O)/C(=C/c2cn(-c3ccccc3)nc2-c2cccs2)SC1=S", "activation": "150% (active)"}
{"smiles": "CN(C)c1ccc(/C=C/c2cc[n+](C)c3ccccc23)cc1", "activation": "6.25%"}
{"smiles": "Cn1cccc1/C=C1\\CCC/C(=C\\c2cccn2C)C1=O", "activation": "15.9% (active)"}
{"smiles": "N#C/C(=C(/O)COC(=O)COc1ccc(Cl)cc1)c1nc2ccccc2[nH]1", "activation": "13.2% (active)"}
{"smiles": "O=[N+]([O-])c1ccc(N2N=C(c3ccccc3)CC2c2ccccc2O)cc1", "note": "(stereo not given)", "activation": "127% (active)"}
{"smiles": "COc1ccc(C(=O)c2sc3nc(C)cc(-c4cccs4)c3c2N)cc1", "activation": "24.7% (active)"}
{"smiles": "CCOc1ccc(CCNC(=O)c2ccc(CNS(=O)(=O)c3ccccc3)cc2)cc1OCC", "activation": "4.87%"}
{"smiles": "CN(C)/C=C1\\SC(=S)N(c2ccc(Br)cc2)C1=O", "activation": "75.9% (active)"}
{"smiles": "Cc1ccc(/C=C2/NC(=O)N(Cc3ccccc3)C2=O)s1", "activation": "2.28%"}
